Here are results for 6 molecules from ChEMBL document CHEMBL4814011, “Discovery of a novel class of inhaled dual pharmacology muscarinic antagonist and β2 agonist (MABA) for the treatment of chronic obstructive pulmonary disease (COPD)” (Bioorg Med Chem Lett, 2021).

The source made the active and inactive calls. The rule behind the calls is not given here.

Chain of Beta-2 adrenergic receptor (P07550 whole entry): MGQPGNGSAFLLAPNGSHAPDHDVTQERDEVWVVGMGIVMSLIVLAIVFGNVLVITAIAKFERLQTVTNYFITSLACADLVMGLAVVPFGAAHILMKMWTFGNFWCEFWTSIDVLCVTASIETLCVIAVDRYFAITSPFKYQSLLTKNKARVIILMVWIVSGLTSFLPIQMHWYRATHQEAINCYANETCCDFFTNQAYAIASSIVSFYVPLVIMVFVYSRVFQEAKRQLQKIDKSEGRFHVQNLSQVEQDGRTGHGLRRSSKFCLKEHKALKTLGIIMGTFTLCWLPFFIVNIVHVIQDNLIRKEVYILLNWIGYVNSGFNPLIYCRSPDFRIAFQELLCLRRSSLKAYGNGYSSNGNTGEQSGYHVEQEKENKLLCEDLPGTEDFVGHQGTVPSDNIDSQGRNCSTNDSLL

Test system in one data set: not listed separately
Put plainly: In vivo agonist activity at adrenergic beta2 receptor in guinea pig assessed as reduction in acetylcholine/histamine-induced bronchoconstriction at 3 mg/kg, IT(Intratracheal) measured after 24 hrs by Konzett-Roessler methodology relative to control. As to conditions: Cavia porcellus, inhaled or nasal. In kind it is functional.
As to `O=C(N[C@@H](c1ccccc1)c1cccc(OCc2ccc(CCNC[C@H](O)c3ccc(O)c4[nH]c(=O)ccc34)cc2)c1)O[C@H]1CN2CCC1CC2`, the inhibition in vivo (as a rule, the percentage by which the read-out fell short of the control) at 3 mg/kg is 35%.
On the same count and under the same terms, next, `O=C(N[C@@H](c1ccccc1)c1ccc(-c2cccc(OCc3ccc(C(=O)N(CCCNC[C@H](O)c4ccc(O)c5[nH]c(=O)ccc45)Cc4ccccc4)cc3)c2)cc1)O[C@H]1CN2CCC1CC2`: 20%.

A further data set concerns the target Beta-2 adrenergic receptor (Homo sapiens, UniProt P07550). Put plainly: Displacement of 125I-cyanopindolol from human adrenergic beta2 receptor.
Conditions: not given
The procedure, abridged: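 Radioligand binding on cloned human β2 adrenoceptor, with displacement of 125I-cyanopindolol.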
Background: In a radioligand displacement assay an active substance lowers the binding of a labelled ligand.
Take `O=C(N[C@@H](c1ccccc1)c1ccc(-c2cccc(OCc3ccc(C(=O)NCCCNC[C@H](O)c4ccc(O)c5[nH]c(=O)ccc45)cc3)c2)cc1)O[C@H]1CN2CCC1CC2`: affinity was put at a Ki of 12.6 pM.
Same read-out and setting: next, `O=C(NC(c1ccccc1)c1cccc(OCCCCCCCCCNC[C@H](O)c2ccc(O)c3[nH]c(=O)ccc23)c1)O[C@H]1CN2CCC1CC2` (stereo not given in full): 200 pM; `O=C(NC(c1ccccc1)c1ccc(OCCCCCCCCCNC[C@H](O)c2ccc(O)c3[nH]c(=O)ccc23)cc1)O[C@H]1CN2CCC1CC2` (stereo not given in full): 251 pM; `O=C(N[C@@H](c1ccccc1)c1cccc(OCCCCCCNC[C@H](O)c2ccc(O)c3[nH]c(=O)ccc23)c1)O[C@H]1CN2CCC1CC2`: 501 pM.
Still for that read-out and setting: next, `O=C(N[C@@H](c1ccccc1)c1ccc(-c2cccc(OCc3ccc(C(=O)N(CCCNC[C@H](O)c4ccc(O)c5[nH]c(=O)ccc45)Cc4ccccc4)cc3)c2)cc1)O[C@H]1CN2CCC1CC2`: 100 pM.

Another data set addresses beta-2 adrenergic receptor (guinea pig). Put plainly: Agonist activity at beta-2 adrenergic receptor in guinea pig trachea assessed as inhibition of histamine-induced contraction.
Conditions: not given
Consider `O=C(N[C@@H](c1ccccc1)c1ccc(-c2cccc(OCc3ccc(C(=O)NCCCNC[C@H](O)c4ccc(O)c5[nH]c(=O)ccc45)cc3)c2)cc1)O[C@H]1CN2CCC1CC2`, for which the pIC50 (in general, the negative decadic logarithm of the IC50, by convention in mol/L) worked out at 9.8.
For the molecule `O=C(NC(c1ccccc1)c1cccc(OCCCCCCCCCNC[C@H](O)c2ccc(O)c3[nH]c(=O)ccc23)c1)O[C@H]1CN2CCC1CC2` (stereo not given in full), the pIC50 came to 7.3.
Turning to `O=C(NC(c1ccccc1)c1ccc(OCCCCCCCCCNC[C@H](O)c2ccc(O)c3[nH]c(=O)ccc23)cc1)O[C@H]1CN2CCC1CC2` (stereo not given in full), the pIC50 is 7.3.
Still for that read-out and setting: next, `O=C(N[C@@H](c1ccccc1)c1cccc(OCc2ccc(CCNC[C@H](O)c3ccc(O)c4[nH]c(=O)ccc34)cc2)c1)O[C@H]1CN2CCC1CC2`: 9.1.
Same read-out and setting: next, `O=C(N[C@@H](c1ccccc1)c1ccc(-c2cccc(OCc3ccc(C(=O)N(CCCNC[C@H](O)c4ccc(O)c5[nH]c(=O)ccc45)Cc4ccccc4)cc3)c2)cc1)O[C@H]1CN2CCC1CC2`: 9.

Test system in a further data set: not listed separately
Briefly: Protein binding in rat plasma.
Conditions: not given
In kind it is ADME, cell-free.
On to `O=C(N[C@@H](c1ccccc1)c1cccc(OCc2ccc(CCNC[C@H](O)c3ccc(O)c4[nH]c(=O)ccc34)cc2)c1)O[C@H]1CN2CCC1CC2`, for which the PPB worked out at 98%.

The same data set, now with this note: read-out: PPB (converted).
Take `O=C(N[C@@H](c1ccccc1)c1ccc(-c2cccc(OCc3ccc(C(=O)NCCCNC[C@H](O)c4ccc(O)c5[nH]c(=O)ccc45)cc3)c2)cc1)O[C@H]1CN2CCC1CC2`: the fraction unbound was 0.05.
Still for that read-out and setting: next, `O=C(N[C@@H](c1ccccc1)c1ccc(-c2cccc(OCc3ccc(C(=O)N(CCCNC[C@H](O)c4ccc(O)c5[nH]c(=O)ccc45)Cc4ccccc4)cc3)c2)cc1)O[C@H]1CN2CCC1CC2`: 0.03.

Test system in the next data set: not listed separately
Briefly: In vivo agonist activity at adrenergic beta2 receptor in guinea pig assessed as reduction in acetylcholine/histamine-induced bronchoconstriction at 3 mg/kg, IT(Intratracheal) measured after 1 hr by Konzett-Roessler methodology relative to control. Particulars: Cavia porcellus, inhaled or nasal. Type of data set: functional.
Turning to `O=C(N[C@@H](c1ccccc1)c1cccc(OCc2ccc(CCNC[C@H](O)c3ccc(O)c4[nH]c(=O)ccc34)cc2)c1)O[C@H]1CN2CCC1CC2`, the inhibition in vivo at 3 mg/kg came to 67%.
Regarding `O=C(N[C@@H](c1ccccc1)c1ccc(-c2cccc(OCc3ccc(C(=O)N(CCCNC[C@H](O)c4ccc(O)c5[nH]c(=O)ccc45)Cc4ccccc4)cc3)c2)cc1)O[C@H]1CN2CCC1CC2`, the inhibition in vivo at 3 mg/kg is 63%.

Test system in the next data set: not listed separately
Put plainly: Protein binding in human plasma.
Conditions: not given
Type of data set: ADME, cell-free.
Consider `O=C(N[C@@H](c1ccccc1)c1cccc(OCc2ccc(CCNC[C@H](O)c3ccc(O)c4[nH]c(=O)ccc34)cc2)c1)O[C@H]1CN2CCC1CC2`, for which the PPB is recorded as 98%.

Still in this data set, the particulars now being: read-out: PPB (converted).
With `O=C(N[C@@H](c1ccccc1)c1ccc(-c2cccc(OCc3ccc(C(=O)NCCCNC[C@H](O)c4ccc(O)c5[nH]c(=O)ccc45)cc3)c2)cc1)O[C@H]1CN2CCC1CC2`, the fraction unbound was 0.05.
Regarding `O=C(N[C@@H](c1ccccc1)c1ccc(-c2cccc(OCc3ccc(C(=O)N(CCCNC[C@H](O)c4ccc(O)c5[nH]c(=O)ccc45)Cc4ccccc4)cc3)c2)cc1)O[C@H]1CN2CCC1CC2`, the fraction unbound was under 0.01.

Test system in another data set: not listed separately
Put plainly: Protein binding in guinea pig plasma. In kind it is ADME, cell-free, Cavia porcellus.
Conditions: not given
In the case of `O=C(N[C@@H](c1ccccc1)c1cccc(OCc2ccc(CCNC[C@H](O)c3ccc(O)c4[nH]c(=O)ccc34)cc2)c1)O[C@H]1CN2CCC1CC2`, the PPB worked out at 99%.

Test system in a further data set: not listed separately
Briefly: In vivo agonist activity at adrenergic beta2 receptor in guinea pig assessed as reduction in acetylcholine/histamine-induced bronchoconstriction at 1 mg/kg, IT(Intratracheal) measured after 24 hrs by Konzett-Roessler methodology relative to control. Type of data set: functional. Particulars: Cavia porcellus, inhaled or nasal.
For `O=C(N[C@@H](c1ccccc1)c1cccc(OCc2ccc(CCNC[C@H](O)c3ccc(O)c4[nH]c(=O)ccc34)cc2)c1)O[C@H]1CN2CCC1CC2`, the inhibition in vivo at 1 mg/kg was found to be 42%.

The species named for a further data set is Cavia porcellus. Briefly: Activity at muscarinic M3 and adrenergic beta2 in guinea pig trachea assessed as time taken for compound action by MABA assay. Type of data set: tissue-based.
Conditions: not given
In general terms: Alamar Blue is a resazurin reagent that responds to reducing activity.
As to `O=C(N[C@@H](c1ccccc1)c1ccc(-c2cccc(OCc3ccc(C(=O)NCCCNC[C@H](O)c4ccc(O)c5[nH]c(=O)ccc45)cc3)c2)cc1)O[C@H]1CN2CCC1CC2`, the TIME is over 4.5 h.
Same read-out and setting: next, `O=C(NC(c1ccccc1)c1cccc(OCCCCCCCCCNC[C@H](O)c2ccc(O)c3[nH]c(=O)ccc23)c1)O[C@H]1CN2CCC1CC2` (stereo not given in full): over 4.5 h; `O=C(NC(c1ccccc1)c1ccc(OCCCCCCCCCNC[C@H](O)c2ccc(O)c3[nH]c(=O)ccc23)cc1)O[C@H]1CN2CCC1CC2` (stereo not given in full): over 4.5 h.
As for `O=C(N[C@@H](c1ccccc1)c1cccc(OCc2ccc(CCNC[C@H](O)c3ccc(O)c4[nH]c(=O)ccc34)cc2)c1)O[C@H]1CN2CCC1CC2`, the TIME was over 4.5 h.
On the same count and under the same terms, next, `O=C(N[C@@H](c1ccccc1)c1ccc(-c2cccc(OCc3ccc(C(=O)N(CCCNC[C@H](O)c4ccc(O)c5[nH]c(=O)ccc45)Cc4ccccc4)cc3)c2)cc1)O[C@H]1CN2CCC1CC2`: over 3 h.

A further data set is filed under the species Cavia porcellus. Briefly: (§1) Antagonist activity at muscarinic M3 receptor in guinea pig trachea assessed as inhibition of carbachol-induced contraction. Type of data set: tissue-based.
Conditions: not given
Summed up: (§2)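 Isolated guinea pig tracheal tissue was contracted with the muscarinic agonist carbachol, and inhibition of contraction was scored. A parallel histamine (H1) challenge, opposed only by the β2 component, was used to estimate the β2 share.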
Turning to `O=C(N[C@@H](c1ccccc1)c1cccc(OCCCCCCNC[C@H](O)c2ccc(O)c3[nH]c(=O)ccc23)c1)O[C@H]1CN2CCC1CC2`, the pIC50 result is “inactive”.

Molecular target in the next data set: not listed separately
The data set is described as §1. Type of data set: tissue-based, Cavia porcellus.
Conditions: not given
Summed up: as §2
On to `O=C(N[C@@H](c1ccccc1)c1ccc(-c2cccc(OCc3ccc(C(=O)NCCCNC[C@H](O)c4ccc(O)c5[nH]c(=O)ccc45)cc3)c2)cc1)O[C@H]1CN2CCC1CC2`, for which the pIC50 is listed as 9.7.
With `O=C(NC(c1ccccc1)c1cccc(OCCCCCCCCCNC[C@H](O)c2ccc(O)c3[nH]c(=O)ccc23)c1)O[C@H]1CN2CCC1CC2` (stereo not given in full), the pIC50 came to 7.5.
On the same count and under the same terms, next, `O=C(NC(c1ccccc1)c1ccc(OCCCCCCCCCNC[C@H](O)c2ccc(O)c3[nH]c(=O)ccc23)cc1)O[C@H]1CN2CCC1CC2` (stereo not given in full): 8.3; `O=C(N[C@@H](c1ccccc1)c1cccc(OCc2ccc(CCNC[C@H](O)c3ccc(O)c4[nH]c(=O)ccc34)cc2)c1)O[C@H]1CN2CCC1CC2`: 9.3; `O=C(N[C@@H](c1ccccc1)c1ccc(-c2cccc(OCc3ccc(C(=O)N(CCCNC[C@H](O)c4ccc(O)c5[nH]c(=O)ccc45)Cc4ccccc4)cc3)c2)cc1)O[C@H]1CN2CCC1CC2`: 8.7.

Test system in a further data set: not listed separately
Put plainly: In vivo agonist activity at adrenergic beta2 receptor in guinea pig assessed as reduction in acetylcholine/histamine-induced bronchoconstriction at 1 mg/kg, IT(Intratracheal) measured after 1 hr by Konzett-Roessler methodology relative to control. In kind it is functional. As to conditions: Cavia porcellus, inhaled or nasal.
As for `O=C(N[C@@H](c1ccccc1)c1cccc(OCc2ccc(CCNC[C@H](O)c3ccc(O)c4[nH]c(=O)ccc34)cc2)c1)O[C@H]1CN2CCC1CC2`, the inhibition in vivo at 1 mg/kg is 20%.
Still for that read-out and setting: next, `O=C(N[C@@H](c1ccccc1)c1ccc(-c2cccc(OCc3ccc(C(=O)N(CCCNC[C@H](O)c4ccc(O)c5[nH]c(=O)ccc45)Cc4ccccc4)cc3)c2)cc1)O[C@H]1CN2CCC1CC2`: 27%.

Another data set deals with Muscarinic acetylcholine receptor M3 (Homo sapiens, UniProt P20309). Put plainly: Displacement of [3H]-N-methylscopolamine from human muscarinic M3 receptor.
Chain of Muscarinic acetylcholine receptor M3 (P20309 whole entry): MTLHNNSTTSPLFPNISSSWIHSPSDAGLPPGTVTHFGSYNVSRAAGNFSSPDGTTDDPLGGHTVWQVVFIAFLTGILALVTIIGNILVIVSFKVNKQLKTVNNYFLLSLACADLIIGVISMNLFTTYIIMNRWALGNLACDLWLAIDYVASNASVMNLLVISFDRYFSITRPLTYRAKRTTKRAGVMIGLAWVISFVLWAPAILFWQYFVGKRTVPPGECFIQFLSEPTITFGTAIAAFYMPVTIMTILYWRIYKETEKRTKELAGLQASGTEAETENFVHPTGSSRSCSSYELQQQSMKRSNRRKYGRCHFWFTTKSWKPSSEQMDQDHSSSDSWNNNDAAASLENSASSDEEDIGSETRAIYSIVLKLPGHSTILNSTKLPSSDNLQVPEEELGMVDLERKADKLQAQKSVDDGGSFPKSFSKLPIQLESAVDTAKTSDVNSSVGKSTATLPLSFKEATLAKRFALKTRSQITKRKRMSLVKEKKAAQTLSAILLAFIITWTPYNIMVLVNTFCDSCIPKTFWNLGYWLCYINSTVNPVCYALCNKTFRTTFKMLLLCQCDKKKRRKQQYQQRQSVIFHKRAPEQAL
Conditions: not given
As for `O=C(N[C@@H](c1ccccc1)c1ccc(-c2cccc(OCc3ccc(C(=O)NCCCNC[C@H](O)c4ccc(O)c5[nH]c(=O)ccc45)cc3)c2)cc1)O[C@H]1CN2CCC1CC2`, the affinity corresponds to a Ki of 100 pM.
On the same count and under the same terms, next, `O=C(NC(c1ccccc1)c1cccc(OCCCCCCCCCNC[C@H](O)c2ccc(O)c3[nH]c(=O)ccc23)c1)O[C@H]1CN2CCC1CC2` (stereo not given in full): 251 pM.
On to `O=C(NC(c1ccccc1)c1ccc(OCCCCCCCCCNC[C@H](O)c2ccc(O)c3[nH]c(=O)ccc23)cc1)O[C@H]1CN2CCC1CC2` (stereo not given in full), for which the Ki (as a rule, a measure of affinity in units of concentration, obtained from inhibition or displacement) was 10000 pM.
`O=C(N[C@@H](c1ccccc1)c1cccc(OCCCCCCNC[C@H](O)c2ccc(O)c3[nH]c(=O)ccc23)c1)O[C@H]1CN2CCC1CC2`: the Ki was 126 pM.
As for `O=C(N[C@@H](c1ccccc1)c1ccc(-c2cccc(OCc3ccc(C(=O)N(CCCNC[C@H](O)c4ccc(O)c5[nH]c(=O)ccc45)Cc4ccccc4)cc3)c2)cc1)O[C@H]1CN2CCC1CC2`, the Ki was 126 pM.
